Data taken from ChEMBL document CHEMBL4513216, “Probing the Open Global Health Chemical Diversity Library for Multistage-Active Starting Points for Next-Generation Antimalarials” (ACS Infect Dis, 2020).

Experiment: Toxicity liver stage against HepG2, at 10uM
Format: cell-based
Parameters: test concentration 10 uM, cell line HepG2-A16-CD81EGFP
Conditions: human, HepG2-A16-CD81EGFP cells; read-out: INHIBITION
How it was run: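 Uninfected HepG2-A16-CD81EGFP cells, 3 × 10^3 per well, 1536-well, plated on prespotted compound at 10 μM final, parasite-free screening media added to match infected plates; puromycin 10 μM positive, DMSO 0.5% negative; run in parallel with 48 h PbLuc assay at 37 °C, 5% CO2; viability by CellTiter-Glo luminescence, normalized to controls.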

`CN(C)Cc1ccccc1Cn1cncc1-c1cnn(C)c1` gave a cytotoxicity at 10 µM of 6.16%.
For `Cc1cc(C)n(C2CN(Cc3noc(-c4ccccc4)n3)C2)n1`, the cytotoxicity at 10 µM was -12.8%.
With `Cc1c[nH]cc1C(=O)N1CCN(Cc2nc(C(C)C)no2)CC1` the cytotoxicity at 10 µM was -4.54%.
`CCCN(CCC)c1ncc(S(=O)(=O)c2ccc(C)cc2)c(N)n1` showed a cytotoxicity at 10 µM of 3.19%.
Molecule `Cc1nnc(SCCNc2cc(C3CC3)ncn2)s1` has a cytotoxicity at 10 µM of -6.67%.
With `Cc1cccc(CNC(Cc2ccsc2)c2nc(C)c(C)s2)n1` (stereo not given) the cytotoxicity at 10 µM was -0.52%.
`CCOc1nnc(CN2CCCC(c3nc4ccccc4[nH]3)C2)s1` (stereo not given) showed a cytotoxicity at 10 µM of 14.6%.
`Cn1cc2ncn(CCCOc3cccnc3)c(=O)c2n1` gave a cytotoxicity at 10 µM of -5.18%.
In the case of `OCC1(CC2CC2)CCCN(Cc2cnc(C3CCCCC3)nc2)C1` (stereo not given), the cytotoxicity at 10 µM is reported as -9.2%.
Molecule `OCCN1CCN(CC(O)c2ccc(C(F)(F)F)cc2)CC1` (stereo not given) has a cytotoxicity at 10 µM of -10%.
Molecule `CN(Cc1cnn(C)c1)C(=O)NC1CCN(Cc2ccccn2)CC1` has a cytotoxicity at 10 µM of -2.35%.
For `Cc1nc2cc(C(=O)N3C[C@@H](NS(C)(=O)=O)[C@H](C(C)C)C3)ccc2[nH]1`, the cytotoxicity at 10 µM was -4.47%.
`O=C(CCOc1ccccc1F)NC1CCCN(c2ccccn2)C1` (stereo not given) showed a cytotoxicity at 10 µM of -5.67%.
Work on `CC(C)c1nc(C2CCCN(C(=O)CCCn3cccn3)C2)no1` (stereo not given) yielded a cytotoxicity at 10 µM of -1.36%.
`CC(NCC1CCN(CCO)CC1)c1ccc(C(F)(F)F)cc1` (stereo not given) showed a cytotoxicity at 10 µM of -7.28%.
With `CCCNC(=O)C(C)Oc1ccccc1` (stereo not given) the cytotoxicity at 10 µM was -6.68%.
For `CCOCC1CN(C(=O)Cc2ccccn2)Cc2cn(C)nc21` (stereo not given), the cytotoxicity at 10 µM was 1.86%.
For `CC(C)(C)n1ncc2c1CCCC2NCc1ccc2c(c1)OCCO2` (stereo not given), the cytotoxicity at 10 µM was 1.7%.
`Nc1nc(CNc2ncnc3c2CCN(Cc2ccoc2)CC3)cs1` showed a cytotoxicity at 10 µM of 1.63%.
With `CCn1nc(CC(C)C)cc1C(=O)NCCS(=O)(=O)N(C)C` the cytotoxicity at 10 µM was 11.2%.
Work on `COc1ccc([C@@H]2C[C@H](NC(C)=O)C[C@H](Cc3ccccc3)O2)cn1` yielded a cytotoxicity at 10 µM of 5.46%.
Molecule `O=C(c1ncc[nH]1)N1CCC(n2cc(-c3ccccn3)nn2)CC1` has a cytotoxicity at 10 µM of 4.95%.
In the case of `CCC(C(=O)Nc1ccc(-c2nc(C)n[nH]2)cc1)N1CCCC1=O` (stereo not given), the cytotoxicity at 10 µM is reported as -44.8%.
`O=C1CN(C(=O)C2CCC3(CC2)CNC(=O)c2ccccc2O3)CCN1` (stereo not given) showed a cytotoxicity at 10 µM of -11.6%.
With `CCn1nc(C)c2nnn(CC(=O)Nc3c(C)cccc3C)c(=O)c21` the cytotoxicity at 10 µM was 5.22%.
With `Cc1ncc(CNC2CC(=O)N(CCc3ccc(F)cc3)C2)n1C` (stereo not given) the cytotoxicity at 10 µM was -0.309%.
Molecule `CC1(C(=O)N2CCOCC2)CN(Cc2ncc[nH]2)CCO1` (stereo not given) has a cytotoxicity at 10 µM of -11.3%.
`Cc1ccsc1CN(C)Cc1nc2c(cnn2C)c(=O)[nH]1` showed a cytotoxicity at 10 µM of -0.575%.
With `c1cncc(-n2cnnc2CCCN2CCOCC2)c1` the cytotoxicity at 10 µM was 1.5%.
For `Cn1ccnc1CN1CCC(c2nc3ccccc3n2C)CC1`, the cytotoxicity at 10 µM was 1.42%.
`CCN1CCC(CNC(=O)C2(c3ccc(F)cc3)CC2)C1` (stereo not given) gave a cytotoxicity at 10 µM of -23%.
Work on `OC[C@H]1CCCN1c1nccc(-c2cncnc2C2CCCCC2)n1` yielded a cytotoxicity at 10 µM of 0.0815%.
Work on `Cn1cc(C(=O)N2CC[C@@]3(O)CCN(C4CCCCC4)C[C@H]3C2)cn1` yielded a cytotoxicity at 10 µM of -131%.
For `COc1ccc(CNC(=O)c2ccc(=O)n(C)c2)cc1C`, the cytotoxicity at 10 µM was 2.31%.
With `Cc1nc(CN2CCCC(NCCOCC(F)(F)F)C2)no1` (stereo not given) the cytotoxicity at 10 µM was -11.1%.
`O=C(C(NCc1cccc(F)c1F)c1ccccc1)N1CCOCC1` (stereo not given) showed a cytotoxicity at 10 µM of 8.61%.
With `O=C1OCCN1Cc1cccc(F)c1C(F)(F)F` the cytotoxicity at 10 µM was 2.61%.
`NC(=O)NCCC(=O)NCc1cccnc1N1CCc2ccccc2C1` showed a cytotoxicity at 10 µM of 4.92%.
Molecule `O=S1(=O)C[C@@H]2[C@H](C1)N(Cc1cc(F)cc(F)c1)CCN2CCO` has a cytotoxicity at 10 µM of -2.61%.
Molecule `CC(NC1CCN(CC(=O)N(C)C)CC1)c1cnn(C(C)C)c1` (stereo not given) has a cytotoxicity at 10 µM of -0.54%.
`CC(=O)NCCNC(=O)c1sc(-c2ccc(Cl)s2)nc1C` showed a cytotoxicity at 10 µM of -1.28%.
`CO[C@@H]1CCC[C@@H](NC(=O)c2cccc(F)c2)[C@H]1O` showed a cytotoxicity at 10 µM of 1.65%.
Molecule `Cc1occc1C(=O)N1C[C@@H]2OCCN(c3ncccn3)[C@@H]2C1` has a cytotoxicity at 10 µM of 7.34%.
`Cc1cc(C(F)(F)F)nc(C2(C)CCCN2CC(N)=O)n1` (stereo not given) gave a cytotoxicity at 10 µM of 6.62%.
With `CS(=O)(=O)N1CCCC(c2cccc(-c3ccccc3F)n2)C1` (stereo not given) the cytotoxicity at 10 µM was -3.81%.
